In brackets after ≈: the same amount, converted by molar mass.
What was measured:
[1] = Mean oral bioavailability in Swiss albino male mice at […] per compound (administered in a mixture of 5 compounds to 3 mice) assessed by LCMS/MS.; note: dose 2.5 mg/kg; format: ADME, organism-based; details: mouse, in vivo
[2] = Mean AUC inf in Swiss albino male mice at 1 mg/kg per compound (administered iv in a mixture of 5 compounds to 3 mice) assessed by LCMS/MS.; format: ADME, organism-based; details: male, Swiss albino, mouse, in vivo
Procedure, shortened: (§1)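 Male Swiss albino mice (~30 g), 3 per experiment, mostly dosed as mixtures of 5 compounds iv via the lateral tail vein. Vehicle: 10% DMSO/90% 50 mM Na2HPO4 with 0.5% Tween-80. Blood sampled at 5, 15, 30 min and 1, 2, 4, 8, 24 h. Plasma stored at −20 °C and quantified by LC-MS after acetonitrile precipitation.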

[3] = Mean observed clearance in Swiss albino male mice at 1 mg/kg per compound (administered iv in a mixture of 5 compounds to 3 mice) assessed by LCMS/MS.; format: ADME, organism-based; details: male, Swiss albino, mouse, in vivo, read-out: Clearance (converted); procedure, shortened: as §1
[4] = Mean volume of distribution at steady state in Swiss albino male mice at 1 mg/kg per compound (administered iv in a mixture of 5 compounds to 3 mice) assessed by LCMS/MS.; format: ADME, organism-based; details: mouse, in vivo, read-out: Volume
Procedure, shortened: (§2)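 Male Swiss albino mice (~30 g), 3 per experiment, mostly dosed as mixtures of 5 compounds iv via the lateral tail vein. Vehicle: 10% DMSO/90% 50 mM Na2HPO4 with 0.5% Tween-80. Plasma stored at −20 °C and quantified by LC-MS after acetonitrile precipitation.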

[5] = Mean half-life in Swiss albino male mice at 1 mg/kg per compound (administered iv in a mixture of 5 compounds to 3 mice) assessed by LCMS/MS.; format: ADME, organism-based; details: mouse, in vivo; procedure, shortened: as §2
[6] = Mean plasma concentration at 24h in Swiss albino male mice at […] per compound (administered orally in a mixture of 5 compounds to 3 mice) assessed by LCMS/MS.; format: ADME, organism-based; details: mouse, po
[7] = Mean plasma concentration at 4h in Swiss albino male mice at […] per compound (administered orally in a mixture of 5 compounds to 3 mice) assessed by LCMS/MS.; format: ADME, organism-based; details: mouse, po
[8] = Mean time to peak plasma concentration in Swiss albino male mice at […] per compound (administered orally in a mixture of 5 compounds to 3 mice) assessed by LCMS/MS.; format: ADME, organism-based; details: mouse, po
[9] = Percentage of parent compound remaining after incubation for 90 minutes with cyropreserved mouse hepatocytes at a concentration of 1uM compound and […], determined by LCMS; format: ADME, tissue-based, Hepatocyte; details: cryopreserved mouse hepatocytes, read-out: Stability
Procedure, shortened: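 Compound was incubated at 1 µM final (2 µM working solution mixed 1:1 with hepatocyte suspension) in supplemented KHB pH 7.4. Conditions: 37 °C, 5% CO2, gentle mixing, duplicates. Reaction quenched with ice-cold acetonitrile containing standard; analysed by LC-MS/MS. % remaining = AUC at t / AUC at T0.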

Schistosoma mansoni [10] = test: Concentration required to kill 50% of 42 day old worms 5 days after drug treatment.; format: functional, organism-based; details: Puerto Rican, 120 h
Procedure, shortened: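 Adult S. mansoni were perfused from CD1 mice 6 weeks post-infection and washed. They were cultured 3 pairs per well in 1 mL DMEM with 2 mM glutamine, penicillin/streptomycin and 10% FCS […] at 37 °C, 5% CO2. Viability of individual worms was scored on day 5 (120 h).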

Schistosoma mansoni [11] = test: Concentration required to kill 50% of 21 day old worms 5 days after drug treatment.; format: functional, organism-based; details: Puerto Rican, 120 h
Procedure, shortened: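 Juvenile S. mansoni (Puerto Rican strain) were perfused from CD1 mice 3 weeks post-infection and washed. They were cultured 6–8 per well in 200 µL DMEM with 2 mM glutamine, penicillin/streptomycin and 10% FCS at 37 °C, 5% CO2. Viability of individual worms was scored on day 5 after dosing (120 h).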

[12] = Concentration required to kill 50% HepG2 cells as detected by MTT staining; format: toxicity, cell-based; details: homo sapiens, read-out: TC50 (the source's name)
[13] = Solubility at 25 degC of compound (diluted from DMSO) in PBS at pH 7.4 determined after 24h (1h sonication, 22h shaking, 1h sonication) by LCMS/MS; format: physicochemical
[14] = Partition coefficient of compound between n-octanol and PBS (pH7.4); format: physicochemical; details: octanol/water, pH 7.4
Procedure, shortened: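 Shake-flask method using octanol and PBS pH 7.4, each pre-saturated with the other. Compound was shaken 2 h at 850 rpm, 25 °C, then the phases were separated by centrifugation and both layers diluted and analysed by LC-MS/MS. LogD = log(octanol AUC × relative dilution / buffer AUC).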

[15] = male, Swiss albino, read-out: Bioavailability

| SMILES | bioavailability [1, 15] [%] | AUC(0-inf) [2] [µg·h/mL] | clearance [3] [L/h/kg] | Vd [4] [L/kg] | half-life [5] [min] | concentration at 24 h [6] [ng/mL] | concentration at 4 h [7] [ng/mL] | Tmax [8] [min] | remaining at 1.5 h, 1 µM [9] [%] | EC50 (Schistosoma mansoni [10]) [µM] | EC50 (Schistosoma mansoni [11]) [µM] | CC50 [12] [µM] | solubility kinetic at 24 h [13] [µM] | bioavailability [1] [%] | Lipophilicity [14] |
| --- | --- | --- | --- | --- | --- | --- | --- | --- | --- | --- | --- | --- | --- | --- | --- |
| CC(C)c1nc2cnc(-c3ccc(F)c(C(F)(F)F)c3)cn2c1-c1ccc2[nH]ncc2c1 | 81.8 | 1.44 | 0.35 | 3.16 | 479 | 60.5 | 371 | 40 | 41.3 | 0.185 | 0.174 | – | – | – | – |
| CC(C)c1nn2cnc(-c3ccc(F)c(C(F)(F)F)c3)cc2c1-c1ccc2[nH]ncc2c1F | – | – | – | – | – | – | 332 | 120 | – | – | – | – | – | – | – |
| CC(C)Oc1cccc(-c2cn3c(-c4ccc5[nH]ncc5c4F)c(C(F)(F)F)nc3cn2)c1 | – | – | – | – | – | – | – | – | – | 0.0173 | 0.0264 | 13.2 | – | – | – |
| Oc1ccc(-c2cnc3cnc(C4=COCCC4)cn23)cc1 | 0.01 | 0.0522 | 10.6 | – | – | – | – | 0.6 | – | – | > 25 | – | – | – | – |
| Fc1c(-c2c(C(F)(F)F)nc3cnc(-c4ccnc(C(F)(F)F)c4)cn23)ccc2[nH]ncc12 | – | – | – | – | – | – | – | – | 76.5 | 0.117 | 0.138 | 7 | 2.95 (≈ 1.38 µg/mL) | – | – |
| Cc1c(-c2c(C(F)(F)F)nc3cnc(-c4ccc(F)c(C(F)(F)F)c4)cn23)ccc2[nH]ncc12 | 65.2 | 2 | 0.258 | 7.87 | 1420 | 98.1 | 250 | 40 | – | – | 0.76 | – | – | – | – |
| CC(C)c1nc2cnc(-c3cccc(C(F)(F)F)c3)cn2c1-c1c(F)cc(O)cc1F | – | – | – | – | – | – | – | – | 30.2 | < 0.0455 | 0.0937 | 7.5 | 0.951 (≈ 0.412 µg/mL) | – | – |
| Cc1noc(C)c1-c1cn2c(-c3ccc(O)cc3)cnc2cn1 | 0.01 | 0.0612 | 8.4 | 0.493 | 3.65 | – | – | 0.6 | – | – | > 25 | – | – | – | – |
| Cc1nc2cnc(-c3ccc(F)c(C(F)(F)C(F)(F)F)c3)cn2c1-c1c(F)cc(O)cc1F | – | – | – | – | – | – | – | – | 31.6 | 0.0195 | 0.0205 | 8.8 | 2.43 (≈ 1.15 µg/mL) | – | – |
| Fc1c(-c2c(C(F)(F)F)nc3cnc(-c4cccc(C(F)(F)F)c4)cn23)ccc2[nH]ncc12 | – | – | – | – | – | – | – | – | 69 | 0.0252 | 0.0415 | – | – | – | – |
| Fc1ccc(-c2cn3c(-c4ccc5[nH]ncc5c4)c(C(F)(F)F)nc3cn2)cc1C(F)(F)F | 91.3 | 2.73 | 0.185 | 6.69 | 1400 | 208 | 322 | 100 | 56.2 | 0.329 | 0.35 | – | – | – | – |
| Oc1cc(F)c(-c2c(C3CC3)nc3cnc(-c4ccc(F)c(C(F)(F)C(F)(F)F)c4)cn23)c(F)c1 | – | – | – | – | – | – | – | – | 54.3 | 0.0105 | 0.0239 | 9.4 | 3.14 (≈ 1.57 µg/mL) | – | – |
| Fc1ccc(-c2cn3c(-c4ccc5[nH]ncc5c4F)c(C(F)(F)F)nc3cn2)cc1C1CC1 | 135 | 0.27 | 1.89 | 4.45 | 169 | 6.53 | 131 | 40.2 | – | 0.012 | 0.0193 | 10.5 | – | – | – |
| Fc1c(-c2c(C3CC3)nc3cnc(-c4cccc(S(F)(F)(F)(F)F)c4)cn23)ccc2[nH]ncc12 | – | – | – | – | – | – | – | – | 80.9 | 0.0207 | 0.0358 | 20.7 | 1.7 (≈ 0.842 µg/mL) | – | – |
| CC(C)c1cccc(-c2cn3c(-c4ccc5[nH]ncc5c4F)c(C(F)(F)F)nc3cn2)c1 | – | – | – | – | – | – | – | – | 16.7 | 0.0053 | 0.00518 | 12.9 | – | – | – |
| CC(C)Oc1cc(-c2cn3c(-c4ccc5[nH]ncc5c4F)c(C(F)(F)F)nc3cn2)ccc1F | – | 0.34 | – | – | – | – | 185 | 40.2 | – | – | – | 9.25 | – | 152 | 5.47 = |
| CC(C)c1nn2cnc(-c3ccc(F)c(C(F)(F)F)c3)cc2c1-c1c(F)cc(O)cc1F | 14.3 | 0.342 | 1.51 | 1.77 | – | 0.01 | 22.4 | 20 | 42.2 | 0.0217 | 0.0269 | 8.9 | 6.55 (≈ 2.96 µg/mL) | – | – |
| CC(C)c1nc2cnc(-c3ccc(F)c(C(F)(F)F)c3)cn2c1-c1ccc(O)cc1Cl | – | – | – | – | – | – | – | – | 20.3 | 0.102 | 0.127 | – | – | – | – |
| Cc1nc2cnc(-c3cccc(C(F)(F)C(F)(F)F)c3)cn2c1-c1c(F)cc(O)cc1F | 57.1 | 0.32 | 1.57 | 8.08 | – | 7 | 55.8 | 15 | 33.5 | 0.0339 | 0.0351 | 9.3 | 2.33 (≈ 1.06 µg/mL) | – | – |
| Fc1ccc(-c2cn3c(-c4ccc5[nH]ncc5c4F)c(C(F)(F)F)nc3cn2)cc1C1CCC1 | 121 | 0.23 | 2.14 | 3.77 | 132 | 3.2 | 123 | 79.8 | – | 0.0458 | 0.0591 | 6.09 | – | – | – |
